TAG inh = inhibitors of triacylglycerol accumulation, primary screen, cell-based, uHTS, fluorescence, H9c2 | H9c2 cells, Nile Red lipid (TAG) fluorescence; cells loaded with 200 µM oleic acid | inhibition, % at 12.5 µM | 0.66% of 230,000 active;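 active means pattern-corrected inhibition of lipid staining of at least 50% with the nuclear-stain viability signal not falling by more than 50%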;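 further: 0% = DMSO wells and 100% = triacsin C control wells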
MT1-MMP act inh = blockers of MT1-MMP proenzyme processing, primary screen, HT1080 RFP-PRO-GFP cells, GFP/RFP fluorescence; AID 651647, 2012; GFP/RFP ratio change, % at 20 µM; GFP/RFP ratio fluorescence, overnight; percent of plate control window, DMSO zero; 0.061% of 360,000 active;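 active means GFP/RFP ratio change of at least 30% with cell ATP level not reduced by more than half and red fluorescence within 50% of control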
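Assay system: HT1080 cells carrying an RFP-PRO-GFP reporter | Dosing: Single dose of 20 µM compound, 1% DMSO final | Incubation: Cells overnight before dosing, compound overnight, 37 °C, 5% CO2 | Evaluation: GFP/RFP fluorescence ratio | Control set: DMSO and RFP-L50D-GFP cell wells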
sPLA2-III inh = human group III sPLA2 inhibitors, primary screen, biochemical, QFRET, BODIPY PC-A2 liposome substrate. 0.56% of 370,000 active. inhibition, % at 12.2 µM. QFRET BODIPY PC-A2 liposome hydrolysis, fluorescence. Group 3 secretory phospholipase A2 (Homo sapiens), Q9NZ20;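 active means inhibition above mean plus 3 SD of compounds lying within the high and low control bounds, cut at about 19% in these data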;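 further: 0% = median of test compound wells and 100% = no enzyme DMSO wells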
Target sequence (Q9NZ20 whole entry, looked up): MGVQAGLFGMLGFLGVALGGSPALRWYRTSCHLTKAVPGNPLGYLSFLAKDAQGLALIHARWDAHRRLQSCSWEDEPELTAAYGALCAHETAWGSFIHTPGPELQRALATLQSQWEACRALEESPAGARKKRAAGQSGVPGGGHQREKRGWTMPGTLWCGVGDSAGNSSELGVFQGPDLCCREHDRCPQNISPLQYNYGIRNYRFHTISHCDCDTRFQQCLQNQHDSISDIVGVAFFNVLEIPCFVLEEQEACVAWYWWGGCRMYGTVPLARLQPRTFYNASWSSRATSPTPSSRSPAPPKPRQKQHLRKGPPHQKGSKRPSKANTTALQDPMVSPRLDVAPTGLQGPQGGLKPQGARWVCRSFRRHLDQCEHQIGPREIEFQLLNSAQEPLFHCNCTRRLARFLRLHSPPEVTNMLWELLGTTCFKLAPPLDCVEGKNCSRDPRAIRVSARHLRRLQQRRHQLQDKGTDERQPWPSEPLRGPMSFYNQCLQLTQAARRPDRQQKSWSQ
Efflux pump inh = inhibitors of Candida efflux pumps in yeast, primary screen, S. cerevisiae, Nile Red, multiplex | AID 485275, 2010 | S. cerevisiae Candida pump triplex | 0.44% of 330,000 active | inhibition, % at 10 µM;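 active means plate passing quality check with inhibition over a set limit, or well fluorescence over plate mean plus 4 SD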;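 further: Nile Red retained in pooled yeast measured as flow cytometry median fluorescence; 0% = buffer negative control and 100% = Enniatin B positive control; higher means more Nile Red kept so more efflux inhibition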
Cmpd fluor yeast = counter-screen for efflux pump inhibitors: compound fluorescence; shares compounds with Efflux pump inh; S. cerevisiae AD/pABC3, flow cytometry; fluorescence ratio to DMSO, % at 10 µM; 4% of 1,700 active;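 active means fluorescence ratio to DMSO above its plate's cutoff, the plate mean ratio plus 5 SD, cut at about 210% in these data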;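 further: unstained yeast with no Nile Red so the signal is compound autofluorescence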
Mdr1 pump inh = inhibitors of Candida albicans Mdr1 efflux, confirmation, flow cytometry, singleplex, Cherry Pick1 set. shares compounds with Efflux pump inh. S. cerevisiae AD/CaMDR1, Nile Red efflux. inhibition, % at 10 µM. 1% of 1,700 active; in the data active means inhibition above about 26%;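 further: 0% = DMSO vehicle and 100% = reference inhibitor; higher means more Nile Red retained so more efflux inhibition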
CaCdr2 efflux inh = inhibitors of Candida albicans Cdr2 efflux pump, confirmation, S. cerevisiae AD/CaCDR2, flow cytometry, cherry pick 1, singleplex; Nile Red retention; shares compounds with Efflux pump inh; Nile Red retention ratio vs DMSO, % at 10 µM; AID 588520, 2011; 4% of 1,700 active; in the data active means Nile Red retention ratio vs DMSO above about 190%;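 further: higher ratio means more blocking of Cdr2 efflux of the dye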
Cdr1 pump inh = inhibitors of Candida albicans Cdr1 efflux pump, confirmation, S. cerevisiae AD/CaCDR1, flow cytometry, cherry pick 1, singleplex; shares compounds with Efflux pump inh; AID 588522, 2011; inhibition, % at 10 µM; 1% of 1,700 active; Nile Red efflux;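 active means inhibition above the screen-wide mean plus twice its standard deviation, cut at about 32% in these data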
* = called active by the depositor; nt = no result given; + = active, no number. A selection: hits, their analogues and other compounds. The true share with any hit is near 1.3%.

SMILES	TAG inh	MT1-MMP act inh	sPLA2-III inh	Efflux pump inh	others
Cc1ccc2c(c1)C1CN(C)CCC1N2C(=O)c1ccc(Br)o1 (stereo not given)	3.4	-2.3	-4.7	0.6*	Cmpd fluor yeast=111.5;Mdr1 pump inh=0.9;CaCdr2 efflux inh=126.8;Cdr1 pump inh=0.2
NC(=O)c1cn(C2OC(CO)C(O)C2O)c2ncnc(N)c12 (stereo not given)	47.9	-46.8	3.1	-0.2
Cc1cc(/C=C2\C(=O)NC(=O)N(c3ccc(Cl)cc3)C2=O)c(C)n1-c1sc2c(c1C#N)CCCC2	nt	-13.2	-10.6	0.8*	Cmpd fluor yeast=108.3;Mdr1 pump inh=0.2;CaCdr2 efflux inh=103.6;Cdr1 pump inh=0.0
C[N+]1=C(N)NC2=C3CCCCC3ONC2C1 (stereo not given)	nt	nt	12.7	nt
COc1ccc(C(CC(=O)c2ccc3c(c2)OCO3)c2c(O)c3ccccc3oc2=O)cc1OC (stereo not given)	-6.0	-3.4	-16.2	nt
CN1C(=O)C(=Cc2ccc(Sc3ccccc3)o2)C(=O)N(C)C1=S	3.6	36.2	-1.8	-0.1
N#Cc1cn(C2OC(CO)C(O)C2O)c2ncnc(N)c12 (stereo not given)	89.8*	-16.5	-3.0	nt
N#Cc1c(Br)n(C2OC(CO)C(O)C2O)c2ncnc(N)c12 (stereo not given)	52.1*	11.4	-1.4	nt
CCOC(=O)c1c(N)n(CCCOC(=O)c2ccco2)c2nc3ccccc3nc12	53.0*	4.1	2.0	-0.1
CC(=NCc1cccnc1)c1c(O)n(-c2ccccc2C)c(=O)[nH]c1=O	nt	-7.3	6.7	1.8*	Cmpd fluor yeast=103.0;Mdr1 pump inh=0.2;CaCdr2 efflux inh=133.0;Cdr1 pump inh=-0.1
CN(C)c1ccccc1	1.4	-3.3	-8.2	nt
C=C1C(C)C2C(Cc3ccccc3)NC(=O)C23C(OC(C)=O)C=CC(C)(O)CC(C)CC=CC3C1O (stereo not given)	98.1*	12.5	-7.4	nt
Clc1ccc(C(c2ccc(Cl)cc2)n2cc[n+](CC(OCc3ccc(Cl)cc3Cl)c3ccc(Cl)cc3Cl)c2)cc1 (stereo not given)	132.6	-39.7	-87.6	90.4*	Cmpd fluor yeast=94.0;Mdr1 pump inh=0.1;CaCdr2 efflux inh=+;Cdr1 pump inh=-0.2
CCOc1ccc(N2C(=O)/C(=C/c3ccc(C)o3)C(=O)NC2=S)cc1	nt	-15.3	-5.6	0.9*	Cmpd fluor yeast=99.8;Mdr1 pump inh=-0.1;CaCdr2 efflux inh=89.3;Cdr1 pump inh=-0.1
C=C(C=O)C[C@@H]1C[C@H](O)C2OC3C[C@]4(C)OC5/C=C\CC6OC7C(CC=CCC6OC5CCCC4OC3CC2O1)OC1CC2OC3CC(=O)OC3C[C@@H](C)C[C@@]2(C)OC1C[C@@H]7C (stereo not given in full)	nt	nt	nt	49.7*
COP(=O)(OC)C(C)NC(=O)OCc1ccccc1 (stereo not given)	nt	nt	6.8	nt
O=C1CCCN1C(=O)c1cncc(Br)c1	-11.2	0.2	-0.4	-0.1
O=C(Nc1c(F)cc(F)cc1F)c1cccn(Cc2ccccc2)c1=O	1.7	10.0	-6.3	0.8*	Cmpd fluor yeast=102.2;Mdr1 pump inh=-0.1;CaCdr2 efflux inh=100.1;Cdr1 pump inh=-0.1
COc1cc2c(c3oc4cccc(O)c4c(=O)c13)[C@@H]1C=CO[C@@H]1O2	nt	nt	-2.2	nt
CC1CCC(C(C)C)C(OC(=O)Cn2c(COc3ccccc3)[n+](C)c3ccccc32)C1 (stereo not given)	103.8*	-33.2	-124.2	0.5
O=c1c2ccccc2nc(-c2ccccc2)n1-c1ccccc1	-9.9	0.1	-5.9	-0.1
CNc1cc(Cl)c2nonc2c1[N+](=O)[O-]	78.7*	3.0	2.4	nt
Cc1cc([N+](=O)[O-])c(Cl)cc1NC(=O)C(C)C	nt	1.7	-1.1	0.3
C=C1C(=O)O[C@@H]2C[C@@H](C)[C@@H]3C4OC4C(=O)[C@@]3(C)[C@@H](O)[C@H]12 (stereo not given in full)	110.5*	9.8	4.1	-0.1
O=c1c2ccccc2[se]n1-c1ccccc1	-2.0	-9.4	3.9	4.0*	Cmpd fluor yeast=96.2;Mdr1 pump inh=0.6;CaCdr2 efflux inh=107.2;Cdr1 pump inh=-0.1
SMILES	TAG inh	MT1-MMP act inh	sPLA2-III inh	Efflux pump inh	others
CCOC(=O)c1c(-n2c(C)cc(/C=C3\C(=O)NC(=O)N(C)C3=O)c2C)sc2c1CCCC2	-8.3	-13.0	-8.4	0.3
COC1CC=C2CCN3CCC4=C(CC(=O)OC4)C23C1 (stereo not given)	nt	nt	-1.4	nt
O=S(=O)(c1ccc(Cl)cc1)N1Cc2ccc(Br)cc2-n2nncc2C1	nt	nt	7.2	nt
CCC(=NCc1cccnc1)c1c(O)n(-c2ccccc2C)c(=O)[nH]c1=O	-5.9	1.3	-0.5	-0.1
O=C(NCCN1CCC2(CC1)C(=O)NCN2c1ccccc1)c1cccs1	nt	nt	-1.6	nt
O=C(NCCN1CCC2(CC1)C(=O)NCN2c1ccccc1)c1ccc(F)cc1	nt	nt	8.7	nt
CN1/C(=C\C=C\C2=[N+](C)c3ccc4ccccc4c3C2(C)C)C(C)(C)c2ccccc21	nt	nt	nt	106.3*
Cc1ccc(OC(=O)N(C)C[C@H]2OCc3cnnn3CCCC(=O)N([C@@H](C)CO)C[C@@H]2C)cc1	nt	nt	3.4	nt
CC1=CC(C)CC(C)OC(=O)CC(c2ccc(O)cc2)NC(=O)C(Cc2c(Br)[nH]c3ccccc23)N(C)C(=O)C(C)NC(=O)C(C)C1 (stereo not given)	98.0*	-27.9	-43.6	nt

Source: PubChem
